# pIC50: −log10 of the molar value. The source made the active and inactive calls. No cut-off for these calls is given here.
# Legend:
# [1] = target: Mitogen-activated protein kinase 14 (Homo sapiens, UniProt Q16539); details: 1 uM
# Mus musculus [2] = experiment: Inhibition of BRAF-mediated ERK phosphorylation in human A375 cells xenografted nude mouse at 50 mg/kg, iv after 24 hrs; format: functional, organism-based; set-up: dose 50 mg/kg; details: A-375
# [3] = target: Ephrin type-A receptor 1 (Homo sapiens) (UniProt P21709); experiment: Inhibition of EPHA1 at 1 uM
# [4] = AUC (infinity) in nude mouse at 10 mg/kg, po; format: ADME, organism-based; set-up: time infinity, dose 10 mg/kg, route oral; details: plasma
# [5] = target: Tyrosine-protein kinase ZAP-70 (Homo sapiens) (UniProt P43403); experiment: Inhibition of ZAP70 at 1 uM
# [6] = target: RAF proto-oncogene serine/threonine-protein kinase (Homo sapiens, UniProt P04049); details: 1 uM
# Chain of RAF proto-oncogene serine/threonine-protein kinase (P04049 whole entry): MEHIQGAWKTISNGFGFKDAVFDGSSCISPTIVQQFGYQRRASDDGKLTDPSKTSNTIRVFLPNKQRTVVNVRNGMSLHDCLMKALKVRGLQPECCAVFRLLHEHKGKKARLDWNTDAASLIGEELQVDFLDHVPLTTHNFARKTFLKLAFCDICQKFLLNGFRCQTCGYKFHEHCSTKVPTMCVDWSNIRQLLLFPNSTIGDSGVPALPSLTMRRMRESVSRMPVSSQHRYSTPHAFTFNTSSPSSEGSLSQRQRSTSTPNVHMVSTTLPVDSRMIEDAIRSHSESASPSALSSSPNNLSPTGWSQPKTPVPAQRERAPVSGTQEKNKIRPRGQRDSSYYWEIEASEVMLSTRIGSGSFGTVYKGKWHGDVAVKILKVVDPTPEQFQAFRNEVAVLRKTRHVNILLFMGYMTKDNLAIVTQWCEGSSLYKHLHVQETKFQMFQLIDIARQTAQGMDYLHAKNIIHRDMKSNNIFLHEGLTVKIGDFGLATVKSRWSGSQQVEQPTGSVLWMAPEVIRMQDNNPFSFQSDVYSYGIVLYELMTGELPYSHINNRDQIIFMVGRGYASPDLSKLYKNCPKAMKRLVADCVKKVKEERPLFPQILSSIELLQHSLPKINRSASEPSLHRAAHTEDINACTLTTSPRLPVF
# [7] = target: Cyclin-dependent kinase 2/cyclin A (Homo sapiens) (UniProt P24941+P20248+P78396); experiment: Inhibition of CDK2/cyclin A at 1 uM; format: protein-complex assay
# [8] = target: Fibroblast growth factor receptor 2 (Homo sapiens) (UniProt P21802); experiment: Inhibition of FGFR2 at 1 uM
# [9] = target: Insulin-like growth factor 1 receptor (Homo sapiens) (UniProt P08069); experiment: Inhibition of IGF1R at 1 uM
# [10] = target: Proto-oncogene tyrosine-protein kinase receptor Ret (Homo sapiens, UniProt P07949); experiment: Inhibition of RET at 1 uM
# Chain of Proto-oncogene tyrosine-protein kinase receptor Ret (P07949 whole entry): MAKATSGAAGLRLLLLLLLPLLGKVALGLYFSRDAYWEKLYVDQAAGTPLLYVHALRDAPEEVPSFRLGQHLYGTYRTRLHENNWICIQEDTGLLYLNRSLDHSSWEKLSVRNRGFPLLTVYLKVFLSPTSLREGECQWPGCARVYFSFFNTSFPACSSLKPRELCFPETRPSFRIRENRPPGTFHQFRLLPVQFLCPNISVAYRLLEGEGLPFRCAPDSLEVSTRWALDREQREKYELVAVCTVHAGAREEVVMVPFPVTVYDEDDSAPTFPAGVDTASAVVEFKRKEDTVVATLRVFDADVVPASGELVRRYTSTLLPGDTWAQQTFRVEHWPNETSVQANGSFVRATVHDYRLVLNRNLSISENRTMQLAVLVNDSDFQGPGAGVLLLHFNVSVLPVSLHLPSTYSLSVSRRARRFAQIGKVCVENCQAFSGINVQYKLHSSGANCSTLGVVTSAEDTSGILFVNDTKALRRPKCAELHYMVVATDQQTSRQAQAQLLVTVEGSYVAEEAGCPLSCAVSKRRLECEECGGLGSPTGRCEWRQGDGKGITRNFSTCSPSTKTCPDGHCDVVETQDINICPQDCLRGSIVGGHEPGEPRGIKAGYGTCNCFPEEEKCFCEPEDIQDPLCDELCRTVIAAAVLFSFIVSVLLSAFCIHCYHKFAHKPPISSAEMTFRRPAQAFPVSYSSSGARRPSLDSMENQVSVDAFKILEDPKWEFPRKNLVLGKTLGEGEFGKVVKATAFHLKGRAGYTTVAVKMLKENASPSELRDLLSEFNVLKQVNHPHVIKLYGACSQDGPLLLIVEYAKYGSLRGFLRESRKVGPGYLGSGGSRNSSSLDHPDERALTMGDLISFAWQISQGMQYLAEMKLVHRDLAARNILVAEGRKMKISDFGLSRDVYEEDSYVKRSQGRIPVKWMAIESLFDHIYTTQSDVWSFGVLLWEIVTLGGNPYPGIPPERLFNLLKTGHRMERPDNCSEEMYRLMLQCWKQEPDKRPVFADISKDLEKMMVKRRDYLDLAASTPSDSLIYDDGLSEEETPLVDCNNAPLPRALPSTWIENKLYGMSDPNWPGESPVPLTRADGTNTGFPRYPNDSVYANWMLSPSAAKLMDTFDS
# [11] = target: Platelet-derived growth factor receptor alpha (Homo sapiens) (UniProt P16234); experiment: Inhibition of PDGFRA at 1 uM
# [12] = target: Fibroblast growth factor receptor 1 (Homo sapiens) (UniProt P11362); experiment: Inhibition of FGFR1 at 1 uM
# [13] = Volume of distribution at steady state in nude mouse; format: ADME, organism-based; details: in vivo, read-out: Vdss
# [14] = target: Vascular endothelial growth factor receptor 1 (Homo sapiens) (UniProt P17948); experiment: Inhibition of FLT1 at 1 uM
# [15] = test system: Serine/threonine-protein kinase B-raf (Homo sapiens), P15056 [V600E]; experiment: Inhibition of BRAF V600E mutant in human A375 cells assessed as reduction of ERK phosphorylation; format: cell-based; details: A-375
# Chain of Serine/threonine-protein kinase B-raf (Homo sapiens), P15056 [V600E] (P15056 whole entry V600E): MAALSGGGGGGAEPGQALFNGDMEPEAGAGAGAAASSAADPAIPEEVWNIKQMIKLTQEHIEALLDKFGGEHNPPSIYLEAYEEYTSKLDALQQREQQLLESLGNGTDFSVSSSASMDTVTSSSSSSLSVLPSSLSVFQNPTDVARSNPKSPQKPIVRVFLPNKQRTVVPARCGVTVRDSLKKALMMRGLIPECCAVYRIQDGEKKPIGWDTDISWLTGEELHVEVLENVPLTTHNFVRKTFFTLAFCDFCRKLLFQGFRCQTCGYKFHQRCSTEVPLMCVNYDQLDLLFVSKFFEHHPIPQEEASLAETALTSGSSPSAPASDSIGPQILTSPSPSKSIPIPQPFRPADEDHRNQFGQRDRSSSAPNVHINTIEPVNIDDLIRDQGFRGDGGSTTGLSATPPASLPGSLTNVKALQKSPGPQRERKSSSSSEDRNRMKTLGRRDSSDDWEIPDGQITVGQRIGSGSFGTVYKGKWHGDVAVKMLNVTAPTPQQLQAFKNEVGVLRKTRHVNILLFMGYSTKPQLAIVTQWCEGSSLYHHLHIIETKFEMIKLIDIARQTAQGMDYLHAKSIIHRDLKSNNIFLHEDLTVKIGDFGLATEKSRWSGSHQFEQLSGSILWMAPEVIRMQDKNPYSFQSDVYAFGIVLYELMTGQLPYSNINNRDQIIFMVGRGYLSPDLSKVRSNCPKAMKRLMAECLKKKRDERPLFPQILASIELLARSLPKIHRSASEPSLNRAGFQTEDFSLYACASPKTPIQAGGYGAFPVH
# [16] = target: Tyrosine-protein kinase Yes (Homo sapiens, UniProt P07947); experiment: Inhibition of YES1
# [17] = target: Tyrosine-protein kinase Lck (Homo sapiens, UniProt P06239); experiment: Inhibition of LCK at 1 uM
# Chain of Tyrosine-protein kinase Lck (P06239 2-509 limits assumed): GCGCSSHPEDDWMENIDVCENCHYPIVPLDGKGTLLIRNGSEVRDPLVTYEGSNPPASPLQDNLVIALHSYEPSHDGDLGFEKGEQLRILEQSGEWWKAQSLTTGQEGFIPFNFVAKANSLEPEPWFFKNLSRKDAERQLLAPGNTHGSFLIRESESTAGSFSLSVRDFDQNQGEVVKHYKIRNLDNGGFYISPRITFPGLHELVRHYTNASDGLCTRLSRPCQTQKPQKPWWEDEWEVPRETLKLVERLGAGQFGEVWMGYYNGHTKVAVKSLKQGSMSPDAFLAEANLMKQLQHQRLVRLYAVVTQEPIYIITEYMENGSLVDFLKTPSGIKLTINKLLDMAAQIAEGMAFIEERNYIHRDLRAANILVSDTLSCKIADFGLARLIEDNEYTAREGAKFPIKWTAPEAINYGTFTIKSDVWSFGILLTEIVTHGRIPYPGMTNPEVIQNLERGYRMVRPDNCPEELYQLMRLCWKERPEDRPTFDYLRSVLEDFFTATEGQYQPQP
# A-375 [18] = experiment: Antitumor activity against human A375 cells xenografted in nude mouse assessed as tumor growth inhibition at 7.5 mg/kg, po; format: functional; details: read-out: TGI
# Summary of the method: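 A375 xenografts in nude mice dosed orally once daily; n = 10 per arm; tumour size measured by caliper at set times; error shown as standard deviation.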
# [19] = target: Mitogen-activated protein kinase 1 (Homo sapiens) (UniProt P28482); experiment: Inhibition of MAPK1 at 1 uM
# Chain of Mitogen-activated protein kinase 1 (Homo sapiens) (P28482 whole entry): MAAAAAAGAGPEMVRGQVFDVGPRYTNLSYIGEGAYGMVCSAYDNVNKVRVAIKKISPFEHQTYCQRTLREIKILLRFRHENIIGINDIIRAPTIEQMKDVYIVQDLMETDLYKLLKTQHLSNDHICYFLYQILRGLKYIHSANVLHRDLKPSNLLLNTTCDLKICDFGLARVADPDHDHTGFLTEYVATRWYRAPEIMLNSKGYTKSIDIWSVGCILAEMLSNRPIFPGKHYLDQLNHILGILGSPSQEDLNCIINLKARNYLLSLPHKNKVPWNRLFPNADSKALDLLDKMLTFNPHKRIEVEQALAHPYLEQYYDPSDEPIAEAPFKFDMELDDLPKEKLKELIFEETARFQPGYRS
# [20] = target: Inhibitor of nuclear factor kappa-B kinase subunit beta (Homo sapiens) (UniProt O14920); experiment: Inhibition of IKBKB at 1 uM
# [21] = target: Protein kinase C beta type (Homo sapiens) (UniProt P05771); experiment: Inhibition of PRKCB2 at 1 uM
# [22] = Drug level in tumor tissue of human A375 cells xenografted nude mouse at 25 mg/kg, po after 24 hrs; format: ADME, organism-based, Neoplasm, A-375; set-up: dose 25 mg/kg, route oral; details: read-out: Drug uptake
# [23] = target: Tyrosine-protein kinase Fes/Fps (Homo sapiens) (UniProt P07332); experiment: Inhibition of FES at 1 uM
# [24] = target: RAC-alpha serine/threonine-protein kinase (Homo sapiens) (UniProt P31749); experiment: Inhibition of AKT1 at 1 uM
# Chain of RAC-alpha serine/threonine-protein kinase (Homo sapiens) (P31749 whole entry): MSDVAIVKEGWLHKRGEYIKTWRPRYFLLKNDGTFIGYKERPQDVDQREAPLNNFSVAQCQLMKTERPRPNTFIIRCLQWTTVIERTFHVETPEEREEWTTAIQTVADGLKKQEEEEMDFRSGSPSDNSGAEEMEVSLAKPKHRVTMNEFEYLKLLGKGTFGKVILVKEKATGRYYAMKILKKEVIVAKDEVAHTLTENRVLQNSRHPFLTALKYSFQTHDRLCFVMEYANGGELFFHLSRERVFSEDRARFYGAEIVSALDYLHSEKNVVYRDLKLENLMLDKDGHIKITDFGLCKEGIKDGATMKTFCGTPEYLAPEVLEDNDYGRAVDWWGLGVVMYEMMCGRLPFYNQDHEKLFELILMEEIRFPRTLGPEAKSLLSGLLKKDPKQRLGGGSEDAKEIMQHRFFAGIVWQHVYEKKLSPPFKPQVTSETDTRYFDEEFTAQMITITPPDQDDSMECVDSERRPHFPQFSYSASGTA
# [25] = target: 3-phosphoinositide-dependent protein kinase 1 (Homo sapiens) (UniProt O15530); experiment: Inhibition of PDK1 at 1 uM
# [26] = target: Hepatocyte growth factor receptor (Homo sapiens) (UniProt P08581); experiment: Inhibition of MET at 1 uM
# [27] = target: Receptor tyrosine-protein kinase erbB-2 (Homo sapiens) (UniProt P04626); experiment: Inhibition of ERBB2 at 1 uM
# [28] = target: Tyrosine-protein kinase ABL1 (Homo sapiens, UniProt P00519); experiment: Inhibition of ABL1 at 1 uM
# Chain of Tyrosine-protein kinase ABL1 (P00519 whole entry): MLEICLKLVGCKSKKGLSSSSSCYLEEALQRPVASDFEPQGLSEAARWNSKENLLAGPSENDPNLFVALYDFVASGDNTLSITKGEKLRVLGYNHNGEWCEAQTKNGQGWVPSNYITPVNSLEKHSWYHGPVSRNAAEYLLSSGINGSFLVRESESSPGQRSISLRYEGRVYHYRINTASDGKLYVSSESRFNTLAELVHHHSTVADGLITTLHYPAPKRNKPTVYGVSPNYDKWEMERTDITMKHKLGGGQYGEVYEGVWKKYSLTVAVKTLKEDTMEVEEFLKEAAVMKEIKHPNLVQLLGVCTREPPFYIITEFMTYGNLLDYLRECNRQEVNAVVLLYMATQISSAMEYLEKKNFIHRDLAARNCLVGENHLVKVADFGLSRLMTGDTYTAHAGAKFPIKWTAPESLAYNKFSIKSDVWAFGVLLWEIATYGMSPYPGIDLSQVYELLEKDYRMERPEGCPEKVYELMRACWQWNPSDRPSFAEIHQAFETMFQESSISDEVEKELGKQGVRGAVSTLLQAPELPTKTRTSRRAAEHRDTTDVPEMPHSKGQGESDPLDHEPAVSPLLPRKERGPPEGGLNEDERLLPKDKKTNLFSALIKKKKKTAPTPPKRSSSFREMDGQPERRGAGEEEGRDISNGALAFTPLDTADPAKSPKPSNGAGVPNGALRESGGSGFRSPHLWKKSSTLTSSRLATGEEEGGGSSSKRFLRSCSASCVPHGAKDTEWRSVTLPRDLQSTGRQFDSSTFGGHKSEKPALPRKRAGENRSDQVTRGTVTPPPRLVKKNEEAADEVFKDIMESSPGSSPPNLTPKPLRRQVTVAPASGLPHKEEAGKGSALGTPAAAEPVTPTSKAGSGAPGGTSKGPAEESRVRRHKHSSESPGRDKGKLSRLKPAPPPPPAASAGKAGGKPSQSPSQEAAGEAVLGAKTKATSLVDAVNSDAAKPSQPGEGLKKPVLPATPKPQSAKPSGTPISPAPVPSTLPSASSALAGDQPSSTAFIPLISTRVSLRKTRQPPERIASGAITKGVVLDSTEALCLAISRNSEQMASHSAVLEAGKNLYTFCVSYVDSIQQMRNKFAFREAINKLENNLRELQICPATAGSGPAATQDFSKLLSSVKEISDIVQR
# [29] = target: Ribosomal protein S6 kinase beta-1 (Homo sapiens) (UniProt P23443); experiment: Inhibition of RPS6B1 at 1 uM
# [30] = target: Serine/threonine-protein kinase B-raf (Homo sapiens, UniProt P15056); experiment: Inhibition of BRAF at 1 uM
# Chain of Serine/threonine-protein kinase B-raf (P15056 whole entry): as the sequence (P15056 whole entry V600E) above, with E600V counted along it
# [31] = Clearance in nude mouse; format: ADME, organism-based; details: in vivo
# Ephrin type-A receptor 1 = Ephrin type-A receptor 1 (Homo sapiens, UniProt P21709); experiment: Inhibition of EPHA1
# [32] = target: Tyrosine-protein kinase BTK (Homo sapiens) (UniProt Q06187); experiment: Inhibition of BTK at 1 uM
# Mus musculus [33] = experiment: Inhibition of BRAF-mediated ERK phosphorylation in human A375 cells xenografted nude mouse at 10 mg/kg, po QD; format: functional, organism-based; set-up: dose 10 mg/kg; details: A-375
# Summary of the method: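 Nude mice bearing A375 xenografts received an oral 10 mg/kg dose once daily. Tumours were taken from treated and untreated animals 6 h after the first dose, and ERK phosphorylation in tumour tissue was measured.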
# A-375 [34] = experiment: Growth inhibition of human A375 cells after 4 days by MTT assay; format: functional, cell-based; details: A-375, 96 h
smiles,measurement,setting,value
CN1C[C@@H]2C[C@H]1CN2c1cc(F)c(-c2ccnc3c(-c4cccc5[nH]ncc45)c(-c4ccncc4)nn23)c(F)c1,inhibition,[1],81%
same,inhibition,Mus musculus [2],Active
same,inhibition,[3],84%
same,AUC(0-inf),[4],4000 ng·h/mL
same,inhibition,[5],4%
same,inhibition,[6],88%
same,inhibition,[7],4%
same,inhibition,[8],66%
same,inhibition,[9],5%
same,inhibition,[10],84%
same,inhibition,[11],5%
same,inhibition,[12],63%
same,Vd,[13],4.7 L/kg
same,inhibition,[14],14%
same,inhibition,[15],Active
same,pIC50,[16],6.61
same,inhibition,[17],73%
same,inhibition in vivo at 7.5 mg/kg,A-375 [18],39%
same,inhibition,[19],6%
same,inhibition,[20],5%
same,inhibition,[21],51%
same,concentration at 24 h,[22],6.1 µM
same,inhibition,[23],21%
same,inhibition,[24],5%
same,inhibition,[25],3%
same,inhibition,[26],66%
same,inhibition,[27],37%
same,inhibition,[28],70%
same,inhibition,[29],5%
same,inhibition,[30],100%
same,clearance,[31],23 mL/min/kg
same,pIC50,Ephrin type-A receptor 1,7.02
same,inhibition,[32],48%
same,inhibition,Mus musculus [33],Active
same,pIC50,A-375 [34],7.62

# — ChEMBL document CHEMBL1275379, “Indazolylpyrazolopyrimidine as highly potent B-Raf inhibitors with in vivo activity” (J Med Chem, 2010)
